According to ChEMBL document CHEMBL2176964, “Small molecule inhibitors of Bacillus anthracis protective antigen proteolytic activation and oligomerization” (J Med Chem, 2012):
Active and inactive are the calls of the source. The rule behind the calls is not given here.

Tests used:
Homo sapiens = species: Homo sapiens; test: Inhibition of human furin-mediated TGFalpha-PE38 cleavage at 1 to 100 uM after 1 hr by Western blot analysis
Procedure, shortened: (§1)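 Substrate at 100 nM (purified PA for PA83 cleavage; TGFα-PE38 with a furin-cleavable RKKR linker) was mixed with 1, 10 or 100 μM inhibitor, or 1% DMSO. Buffer: 50 mM Hepes pH 7.5, 2 mM CaCl2, 0.5 mM EDTA, 0.2% octyl glucoside. Soluble human furin was added at 1 nM final for 1 h at 37°C. The reaction was boiled in SDS dye, run on a 4–20% gel and blotted with anti-PA or anti-Pseudomonas exotoxin serum.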

[1] = biological target: Protective antigen (Bacillus anthracis) (UniProt P13423); test: Inhibition of Bacillus anthracis Protective antigen assessed as reduction in PA83 level in CHO C4 cells at 100 uM after 1 hr by Western blot analysis relative to untreated-control; format: cell-based
Sequence of Protective antigen (Bacillus anthracis) (P13423 whole entry): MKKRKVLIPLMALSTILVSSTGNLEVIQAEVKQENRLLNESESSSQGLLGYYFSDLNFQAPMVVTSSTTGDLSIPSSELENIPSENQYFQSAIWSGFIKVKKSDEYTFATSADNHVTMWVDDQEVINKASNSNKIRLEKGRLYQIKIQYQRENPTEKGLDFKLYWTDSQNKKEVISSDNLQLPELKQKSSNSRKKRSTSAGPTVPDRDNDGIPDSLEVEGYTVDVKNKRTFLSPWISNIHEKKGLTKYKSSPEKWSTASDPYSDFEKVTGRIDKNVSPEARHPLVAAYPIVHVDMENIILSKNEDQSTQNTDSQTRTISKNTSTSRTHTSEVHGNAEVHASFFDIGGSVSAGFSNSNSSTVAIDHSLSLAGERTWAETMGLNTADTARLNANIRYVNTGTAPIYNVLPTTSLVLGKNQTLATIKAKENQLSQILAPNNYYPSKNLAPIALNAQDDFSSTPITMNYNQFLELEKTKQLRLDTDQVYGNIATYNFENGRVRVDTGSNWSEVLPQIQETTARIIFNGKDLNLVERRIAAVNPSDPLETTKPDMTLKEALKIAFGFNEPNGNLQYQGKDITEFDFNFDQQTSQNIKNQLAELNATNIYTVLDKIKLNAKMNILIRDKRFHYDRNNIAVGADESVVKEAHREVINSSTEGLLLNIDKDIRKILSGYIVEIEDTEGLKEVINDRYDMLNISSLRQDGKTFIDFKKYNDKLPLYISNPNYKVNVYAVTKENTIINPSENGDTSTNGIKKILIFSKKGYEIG

[2] = biological target: Protective antigen (Bacillus anthracis) (UniProt P13423); test: Inhibition of Bacillus anthracis Protective antigen-mediated cytotoxicity in RAW264.7 cells by MTT assay in presence of fetal bovine serum; format: cell-based
[3] = biological target: Protective antigen (Bacillus anthracis) (UniProt P13423); test: Inhibition of Bacillus anthracis Protective antigen-mediated cytotoxicity in RAW264.7 cells at 3 uM compound co-treated for 5 hrs with antigen measured after 48 hrs by MTT assay in presence of FP59; format: cell-based
[4] = biological target: Protective antigen (Bacillus anthracis) (UniProt P13423); test: Inhibition of Bacillus anthracis Protective antigen-mediated cytotoxicity in RAW264.7 cells at 10 uM compound co-treated for 5 hrs with antigen by MTT assay in presence of lethal factor; format: cell-based
[5] = biological target: Protective antigen (Bacillus anthracis) (UniProt P13423); test: Inhibition of Bacillus anthracis Protective antigen assessed as reduction in PA83 level in CHO C4 cells at 100 uM after 1 hr by Western blot analysis relative to untreated-control in presence of lethal factor; format: cell-based
HT-1080 [6] = test: Cytotoxicity against human HT1080 cells at 10 to 100 uM by MTT assay; format: cell-based; conditions: ht-1080, 100 µM
Procedure, shortened: (§2)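 Compound toxicity was measured in serum-free DMEM with 10 mM Hepes pH 7.3 and gentamicin at 37°C, by MTT read-out. There were two exposure schemes: a 5-h exposure, or a 54-h incubation in which the inhibitor was removed from the medium after 5 h. MTT cannot distinguish growth inhibition from toxicity.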

[7] = biological target: Protective antigen (Bacillus anthracis) (UniProt P13423); test: Inhibition of Bacillus anthracis Protective antigen assessed as reduction in PA63 level in CHO C4 cells at 100 uM after 1 hr by Western blot analysis relative to untreated-control; format: cell-based
[8] = biological target: Protective antigen (Bacillus anthracis) (UniProt P13423); test: Inhibition of human furin-mediated Bacillus anthracis PA83 cleavage at 1 to 100 uM after 1 hr by Western blot analysis; procedure, shortened: as §1
RAW264.7 [9] = test: Cytotoxicity against mouse RAW264.7 cells at 10 to 100 uM by MTT assay; format: cell-based; conditions: raw264.7, 100 µM; procedure, shortened: as §2
[10] = biological target: Protective antigen (Bacillus anthracis) (UniProt P13423); test: Inhibition of Bacillus anthracis Protective antigen-mediated cytotoxicity in human HT1080 cells by MTT assay in presence of fetal bovine serum; format: cell-based; conditions: HT-1080
HT-1080 [11] = test: Cytotoxicity against human HT1080 cells compound incubated at 10 to 100 uM for extended period by MTT assay; format: cell-based; conditions: ht-1080, 100 µM; procedure, shortened: as §2
RAW264.7 [12] = test: Cytotoxicity against mouse RAW264.7 cells compound incubated at 10 to 100 uM for extended period by MTT assay; format: cell-based; conditions: raw264.7, 100 µM; procedure, shortened: as §2
[13] = biological target: Protective antigen (Bacillus anthracis) (UniProt P13423); test: Inhibition of Bacillus anthracis Protective antigen-mediated cytotoxicity in RAW264.7 cells compound co-treated for 5 hrs with antigen by MTT assay in presence of lethal factor; format: cell-based
[14] = biological target: Protective antigen (Bacillus anthracis) (UniProt P13423); test: Inhibition of Bacillus anthracis Protective antigen-mediated cytotoxicity in RAW264.7 cells at 100 uM compound co-treated for 5 hrs with antigen measured after 48 hrs by MTT assay in presence of FP59; format: cell-based
[15] = biological target: Protective antigen (Bacillus anthracis) (UniProt P13423); test: Inhibition of Bacillus anthracis Protective antigen-mediated cytotoxicity in RAW264.7 cells at 100 uM compound co-treated for 5 hrs with antigen by MTT assay in presence of lethal factor; format: cell-based
[16] = biological target: Protective antigen (Bacillus anthracis) (UniProt P13423); test: Inhibition of matrix metalloprotease activated Bacillus anthracis Protective antigen-mediated cytotoxicity in HT1080 cells at 100 uM compound co-treated for 5 hrs with antigen measured after 48 hrs by MTT assay in presence of FP59; format: cell-based; conditions: HT-1080
[17] = biological target: Protective antigen (Bacillus anthracis) (UniProt P13423); test: Inhibition of Bacillus anthracis Protective antigen-mediated cytotoxicity in HT1080 cells at 100 uM compound co-treated for 5 hrs with antigen measured after 48 hrs by MTT assay in presence of FP59; format: cell-based; conditions: HT-1080

Row | SMILES | inhibition (Homo sapiens) | inhibition [1] | inhibition [2] | inhibition [3] | inhibition [4] | inhibition [5] | Activity (HT-1080 [6]) | inhibition [7] | inhibition [8] | Activity (RAW264.7 [9]) | inhibition [10] | Activity (HT-1080 [11]) | Activity (RAW264.7 [12]) | inhibition [13] | inhibition [14] | inhibition [15] | inhibition [16] | inhibition [17]
1 | NC(=O)c1ccccc1NC(=O)c1ccc(C(=O)Nc2ccccc2C(N)=O)cc1 | inactive | inactive | inactive | Active | Active | inactive | Non-toxic | Active | inactive | Non-toxic | inactive | – | – | – | – | – | – | –
2 | Oc1ccccc1/C=N/c1ccc(Cc2ccc(/N=C/c3ccccc3O)c(O)c2)cc1O | inactive | inactive | inactive | Active | Active | inactive | – | Active | Active | – | inactive | Toxic | Toxic | – | – | – | – | –
3 | NC(=O)c1ccccc1NC(=O)c1cccc(C(=O)Nc2ccccc2C(N)=O)c1 | – | – | – | – | – | – | – | – | – | – | – | – | – | Active | – | – | – | –
4 | O=c1c(O)c(-c2ccc(O)c(O)c2)oc2cc(O)cc(O)c12 | inactive | inactive | inactive | – | – | inactive | – | inactive | inactive | – | inactive | – | – | – | Active | Active | Active | Active
